Screening data from PubChem.
Hits are enriched below; roughly 2.2% of the tested compounds scored in any of these assays.
NR2E3 ag-1 – inhibitors of NR2E3-RetCOR corepressor binding, primary screen, NR2E3 agonist project, biochemical, TR-FRET, GST-NR2E3, biotin-RetCOR | Photoreceptor-specific nuclear receptor (Homo sapiens), Q9Y5X4 | 1536-well | inhibition of corepressor binding, % at 4.78 µM | 0.12% of 320,000 active;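 active = percent inhibition above the cutoff of mean plus 3 SD of all tested compounds, set per screening campaign, cut at about 20% in these data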
Target sequence (Q9Y5X4 whole entry, looked up): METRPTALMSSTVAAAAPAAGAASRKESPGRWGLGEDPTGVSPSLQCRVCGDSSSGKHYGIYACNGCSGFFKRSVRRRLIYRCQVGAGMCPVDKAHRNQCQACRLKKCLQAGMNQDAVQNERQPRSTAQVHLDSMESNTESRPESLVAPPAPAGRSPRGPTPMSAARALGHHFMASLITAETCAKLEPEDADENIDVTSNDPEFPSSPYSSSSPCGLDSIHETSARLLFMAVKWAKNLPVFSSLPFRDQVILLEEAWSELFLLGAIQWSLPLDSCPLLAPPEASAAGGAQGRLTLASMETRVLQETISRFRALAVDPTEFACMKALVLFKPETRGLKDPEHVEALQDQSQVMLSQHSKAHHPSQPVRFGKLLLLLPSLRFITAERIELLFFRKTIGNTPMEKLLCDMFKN
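Test system – NR2E3–RetCOR corepressor complex · Quantity – NR2E3 fusion 1.35 nM · Buffer or medium – Tris pH 7.5 · Incubation – Compound–protein incubation for 5 h at 4 °C · Technique – TR-FRET, Eu(K)-anti-GST donor, streptavidin-D2 acceptor, ex 340, em 617/671 nm · Evaluation – percent inhibition of 671/617 nm emission ratio versus biotin and DMSO controls · Plate – 1536-well format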
GalR3 antagonist – GalR3 antagonists in HEK293 cells, primary screen, cell-based, fluorescence readout | 0.44% of 360,000 active | HEK293 GalR3-CNG cAMP membrane potential fluorescence; galR3 body fused to GalR1 C-terminus | Galanin receptor type 3 (Homo sapiens), O60755 | AID 651719, 2012 | inhibition, % at 3 µM;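 active = inhibition above the screen-wide average plus 3 SD, cut at about 13% in these data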;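 note: forskolin and galanin both at EC90 stimulate the cells; cAMP rise reported by CNG channel membrane potential dye signal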
NR2E3 ag-2 – NR2E3 agonists in two-hybrid cells, primary screen, cell-based, luminescence, CHO-S, Gal4-NCOR/VP16-NR2E3 | inhibition of corepressor binding, % at 3.98 µM | Photoreceptor-specific nuclear receptor (Homo sapiens), Q9Y5X4 | AID 602229, 2012 | 0.35% of 360,000 active | luciferase;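 active = inhibition above the mean of all tested compounds plus 3 SD, cut at about 70% in these data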;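 note: higher means lower luciferase signal from less NR2E3 corepressor binding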
SMARCA2 act – SMARCA2 (BRM) function activators, primary screen, cell-based, luminescence, high throughput; MG213 cells, MMTV-luciferase reporter, dexamethasone, overnight; activation, % at 9.1 µM; 1% of 370,000 active; AID 652017, 2013; in the data active = activation above about 7.8%
NR2F2 inh – NR2F2 transcriptional activity inhibitors, primary screen, cell-based, luciferase reporter, HEK293T, luminescence; COUP transcription factor 2 (Homo sapiens), P24468; HEK293T NGFI-A luciferase reporter; inhibition, % at 8.6 µM; 0.7% of 370,000 active;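 active = inhibition above a per-plate cutoff, mean inhibition of test wells between control levels plus 3 SD, cut at about 38% in these data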;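 note: cells cotransfected with COUP-TFII expression vector driving the NGFI-A reporter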
NR2E3 ag conf – NR2E3 agonist confirmation in cells, cell-based, luminescence, CHO-S two-hybrid; 51% of 2,300 active; inhibition, % at 3.98 µM; CHO-S mammalian two-hybrid NR2E3-NCOR, luciferase luminescence; shares compounds with NR2E3 ag-2;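 active = average inhibition above a cutoff equal to the mean inhibition of all tested compounds plus one SD, cut at about 70% in these data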
GAL4-VP16 luc – GAL4-VP16 reporter modulators, confirmation, counter-screen for NR2E3 agonist project, cell-based, luminescence, CHO-S, high throughput; shares compounds with NR2E3 ag-2; CHO-S GAL4-VP16 luciferase reporter; inhibition, % at 3.98 µM; 29% of 2,300 active; AID 624379, 2012;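 active = mean inhibition above a cutoff equal to the average over all tested compounds plus one standard deviation, cut at about 70% in these data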;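 note: luciferase from a UAS reporter driven by GAL4-VP16 transactivation; higher means less reporter light so more repression of VP16 activity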
A number is an active result; – = inactive; · = no result shown.

SMILES | NR2E3 ag-1 | GalR3 antagonist | NR2E3 ag-2 | SMARCA2 act | NR2F2 inh | NR2E3 ag conf | GAL4-VP16 luc
CSc1nnc(NC(=O)c2nc(S(=O)(=O)Cc3cccc(C)c3)ncc2Cl)s1 | – | – | – | – | – | – | –
COc1cccc(S(=O)(=O)Nc2ccc(C(=O)Nc3ccncc3)cc2)c1 | – | – | – | – | – | · | ·
CC(C)(C)C(=O)Nc1ccc(Sc2ccc([N+](=O)[O-])cc2)cc1 | – | – | – | – | – | 78 | –
O=C(Nc1ccc(Cl)c(C(F)(F)F)c1)c1ccncc1 | – | – | – | – | – | · | ·
COCCCNC(=O)C[C@H]1C[C@@]2(C(=O)OC)C(=C[C@H](C(C)C)O[C@@H]2C2CC2)N(Cc2ccco2)C1=O | · | · | · | – | – | · | ·
NC(=S)NN=C1c2ccccc2-c2cc(Br)ccc21 | · | – | 85 | – | – | – | –
O=C(CSc1nccn1Cc1ccc(F)cc1)Nc1ccc(F)cc1F | – | – | – | – | – | · | ·
O=C(NCc1ccccc1)N1CCN(c2ccc(Cl)c(Cl)c2)CC1 | – | – | 77 | – | – | 93 | 76
CCC(C)Oc1cc(-c2ccnc(Nc3cccc(Cl)c3)n2)ccn1 (centres undefined) | – | – | – | – | – | 94.0 | –
Cc1ccccc1OCCCCc1c(C)n[nH]c1C | – | – | 71 | – | – | 91 | –
Cn1cccc1C(=O)N1CCN(S(=O)(=O)c2cccs2)CC1 | · | · | · | – | – | · | ·
Cc1ccccc1C(=O)N(C)[C@H]1C[C@H]2c3[nH]c4c(-c5ccc6c(c5)OCO6)cccc4c3CCN2C[C@H]1[C@H](C)O | · | · | · | – | – | · | ·
C=CC(=O)NC1CCCCN(CC)C1=O (centres undefined) | · | · | · | – | – | · | ·
N#C/C(=N\Nc1cccc([N+](=O)[O-])c1)C(=O)c1ccc(Br)cc1 | – | – | 95.4 | – | – | 99.2 | 86.2
NC(=S)NN=Cc1nccc2c(C(F)(F)F)cccc12 | · | – | – | – | – | – | –
CCN(CC)c1ccc(-c2nn3c(-c4ccccc4OC)nnc3s2)cc1 | – | · | – | · | · | – | –
Cc1cc(C(=O)OCC(=O)Nc2ccc(F)cc2)c(C)o1 | – | – | 74 | – | – | – | –
c1ccc(Nc2nnc(-c3cccc4ccccc34)o2)cc1 | – | – | – | – | – | · | ·
COc1cccc2c1C(=O)c1c(O)c3c(c(O)c1C2=O)C[C@@](O)(C(=O)CO)C[C@@H]3OC1CC(N)C(O)C(C)O1 (some centres undefined) | · | – | – | – | – | · | ·
Cc1nc2ccc(NS(=O)(=O)c3c(F)cc(F)cc3Br)cc2s1 | – | – | 75 | – | – | 72 | –
CS(=O)(=O)N[C@@H]1C[C@@H]2O[C@H](CO)CC[C@@H]2O[C@@H]1CCc1ccc(/C=C/c2ccccc2)cc1 | · | · | · | – | – | · | ·
c1ccc2sc(N3CCCCC3)nc2c1 | · | – | – | – | – | · | ·
Cc1ccc(C)c(S(=O)(=O)N2CCN(C(=O)C3CCN(c4ncnc5sc(C)c(C)c45)CC3)CC2)c1 | – | – | 78 | – | – | – | –
Cc1cccc(NC(=O)CSc2nc3ccccc3c(=O)n2C)c1C | · | – | 81 | – | – | 91 | 80
COCCn1cnnc1SCC(=O)Nc1cccc(S(=O)(=O)N(C)c2ccccc2)c1 | – | – | – | – | – | · | ·
CNc1nc(N)c([N+](=O)[O-])c(Nc2ccccc2)n1 | · | · | · | · | – | · | ·
CCc1nnc(NC(=O)c2nc(S(=O)(=O)Cc3ccc(C)cc3)ncc2Cl)s1 | – | – | – | – | – | – | –
COc1cccc(N2CCN(CC(=O)NCc3ccc(F)cc3)CC2)c1 | · | · | · | – | – | · | ·
